Data reported in ChEMBL document CHEMBL3877293, “Synthesis and Antineoplastic Evaluation of Novel Unsymmetrical 1,3,4-Oxadiazoles” (J Med Chem, 2016).
pIC50: −log10 of the molar value. Active and inactive are the calls of the source. No cut-off for these calls is given here.

Assays:
[1] = Cell cycle arrest in human NB-1 cells assessed as G2/M phase accumulation at 1 uM after 48 hrs by propidium iodide staining based flow cytometry (reference value: 12.4%); conditions: nb1, 48 h
[2] = Induction of apoptosis in human NB-1 cells assessed as late apoptotic cells at 5 uM after 72 hrs by Annexin-V FITC/propidium iodide staining based flow cytometry (reference value: 3.3%); type: cell-based; conditions: nb1, 72 h
[3] = Cell cycle arrest in human NCI-H1299 cells assessed as S phase accumulation at 1 uM after 24 hrs by propidium iodide staining based flow cytometry (reference value: 16.4 +/- 1.76%); type: functional
[4] = Antiproliferative activity against human A549 cells after 72 hrs by XTT assay; type: functional, cell-based; conditions: A549, 72 h
Outline: (§1)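 Cells plated at 1500–2000 per well by doubling time, treated after 24 h with a concentration series in six triplicate wells, and incubated 72 h without a medium change. XTT reagent was then added for 4 h at 37 °C and absorbance read at 490 nm. IC50 is the concentration halving absorbance versus untreated cells. Experiments run in triplicate.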

[5] = Cell cycle arrest in human NB1 hTERT cells assessed as sub G1 phase accumulation at 1 uM after 48 hrs by propidium iodide staining based flow cytometry relative to control; type: functional
HeLa [6] = assay: Disruption of beta-tubulin network in human HeLa cells assessed as induction of abnormal cell division at 1 uM after 24 hrs by DAPI staining based immunofluorescence microscopic analysis
[7] = Cell cycle arrest in human HeLa cells assessed as S phase accumulation at 1 uM after 8 hrs by propidium iodide staining based flow cytometry (reference value: 19.2%); type: functional
A549 = assay: Increase in p53 expression in human A549 cells at 1 uM after 24 hrs by immunoblot method relative to control; type: functional
Outline: (§2)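 After 24 h treatment at 1 μM, cells lysed in Tris pH 8/NaCl/glycerol/NP-40/EDTA buffer with protease inhibitors. Equal lysate amounts run on 10% SDS gels, blotted to nitrocellulose, probed for p53 with GAPDH as loading control, detected by enhanced chemiluminescence. Bands quantified by densitometry against GAPDH and compared with untreated cells; three independent experiments.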

[8] = Cell cycle arrest in human MCF7 cells assessed as S phase accumulation at 1 uM treated for 24 hrs followed by compound washout measured after 24 hrs by propidium iodide staining based flow cytometry (reference value: 12.2%); type: functional
[9] = Cell cycle arrest in human NB1 hTERT cells assessed as G1 phase accumulation at 1 uM after 48 hrs by propidium iodide staining based flow cytometry (reference value: 62.5%); type: functional
[10] = Cell cycle arrest in human NCI-H1299 cells assessed as G2/M phase accumulation at 1 uM after 48 hrs by propidium iodide staining based flow cytometry (reference value: 11.8%); type: functional
[11] = Antiproliferative activity against human LAN1 cells after 72 hrs by XTT assay; type: functional, cell-based; conditions: LAN1, 72 h; outline: as §1
[12] = Cell cycle arrest in human T98G cells assessed as G1 phase accumulation at 1 uM after 24 hrs by propidium iodide staining based flow cytometry (reference value: 86.1 +/- 1.29%); type: functional
[13] = Cell cycle arrest in human RD cells assessed as S phase accumulation at 1 uM after 24 hrs by propidium iodide staining based flow cytometry (reference value: 14.4 +/- 0.92%); type: functional
[14] = Cell cycle arrest in human LAN1 cells assessed as G1 phase accumulation at 1 uM after 24 hrs by propidium iodide staining based flow cytometry (reference value: 60.3 +/- 1.82%); type: functional
[15] = Cell cycle arrest in human SH-SY5Y cells assessed as S phase accumulation at 1 uM after 24 hrs by propidium iodide staining based flow cytometry (reference value: 14.3 +/- 1.52%); type: functional
[16] = Antiproliferative activity against human NCI-H1299 cells after 72 hrs by XTT assay; type: functional, cell-based; conditions: NCI-H1299, 72 h; outline: as §1
MCF7 [17] = assay: Disruption of beta-tubulin network in human MCF7 cells assessed as induction of micronucleated cells at 1 uM after 24 hrs by DAPI staining based immunofluorescence microscopic analysis; type: cell-based
Outline: (§3)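 Cells seeded on glass coverslips (1 x 10^5/well), treated 24 h, fixed in 4% paraformaldehyde 15 min, permeabilized with 0.5% Triton X-100, blocked in 5% BSA/PBS, stained overnight at 4 °C with anti-β-tubulin (1:200) then fluorescent secondary antibody; nuclei counterstained with DAPI; microtubule organization and nuclear morphology examined by fluorescence microscopy.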

[18] = Cell cycle arrest in human NB1 hTERT cells assessed as G1 phase accumulation at 1 uM after 72 hrs by propidium iodide staining based flow cytometry (reference value: 72.5%); type: functional
[19] = Induction of apoptosis in human NB1 hTERT cells assessed as late apoptotic cells at 5 uM after 72 hrs by Annexin-V FITC/propidium iodide staining based flow cytometry (reference value: 4.6%); type: functional
[20] = Cell cycle arrest in human MCF7 cells assessed as G1 phase accumulation at 1 uM treated for 24 hrs followed by compound washout measured after 24 hrs by propidium iodide staining based flow cytometry (reference value: 61.4%); type: functional
[21] = Cell cycle arrest in human NCI-H1299 cells assessed as G2/M phase accumulation at 1 uM after 24 hrs by propidium iodide staining based flow cytometry (reference value: 22.2 +/- 1.74%); type: functional
[22] = Cell cycle arrest in human HeLa cells assessed as G2/M phase accumulation at 1 uM after 8 hrs by propidium iodide staining based flow cytometry (reference value: 18.1%); type: functional
[23] = Induction of apoptosis in human NB1 hTERT cells assessed as early apoptotic cells at 5 uM after 72 hrs by Annexin-V FITC/propidium iodide staining based flow cytometry (reference value: 0.6%); type: functional
[24] = Induction of apoptosis in human NB-1 cells assessed as early apoptotic cells at 5 uM after 72 hrs by Annexin-V FITC/propidium iodide staining based flow cytometry (reference value: 3.2%); type: cell-based; conditions: nb1, 72 h
[25] = Cell cycle arrest in human SK-N-AS cells assessed as subG1 phase accumulation at 1 uM after 24 hrs by propidium iodide staining based flow cytometry relative to DMSO control; type: functional
[26] = Cell cycle arrest in human NB-1 cells assessed as S phase accumulation at 1 uM after 48 hrs by propidium iodide staining based flow cytometry (reference value: 1.7%); conditions: nb1, 48 h
[27] = Disruption of beta-tubulin network in human MCF7 cells assessed as uneven distribution around nuclei at 1 uM after 24 hrs by DAPI staining based immunofluorescence microscopic analysis; type: cell-based; outline: as §3
[28] = Cell cycle arrest in human MCF7 cells assessed as S phase accumulation at 1 uM after 144 hrs by propidium iodide staining based flow cytometry (reference value: 17.8%); type: functional
HeLa [29] = assay: Antiproliferative activity against human HeLa cells at 2 uM after 72 hrs by XTT assay; type: functional, cell-based
MCF7 [30] = assay: Increase in p53 expression in human MCF7 cells at 1 uM after 24 hrs by immunoblot method relative to control; type: functional; outline: as §2
[31] = Antiproliferative activity against human RD cells after 72 hrs by XTT assay; type: functional, cell-based; outline: as §1
[32] = Cell cycle arrest in human PC3 cells assessed as G1 phase accumulation at 1 uM after 24 hrs by propidium iodide staining based flow cytometry (reference value: 67 +/- 1.47%); type: functional; conditions: PC-3

`Cc1[nH]c2c(c1-c1nnc(-c3ccccc3)o1)Cc1ccccc1-2` showed an Activity [1] of 15%, an Activity [2] of 8.3% and an Activity [3] of 7.6%. For the same compound, the pIC50 [4] was 6.62, the Activity [5] was 24.9% and the Activity (HeLa [6]) was “Active”. For the same compound, the Activity [7] was 22.2%, the “fold change (FC)” value (A549) was 2 - 3 and the Activity [8] was 11.6%. The Activity [9] was 41.1%, the Activity [10] was 42.9% and the pIC50 [11] was 6.42. It also gave an Activity [12] of 11.1%, an Activity [13] of 10.6% and an Activity [14] of 11.8%. The Activity [15] was 15.6%, the pIC50 [16] was 6.92 and the Activity (MCF7 [17]) was “Active”. For the same compound, the Activity [18] was 45.6%, the Activity [19] was 13.2% and the Activity [20] was 56.8%. It also gave an Activity [21] of 74.6%, an Activity [22] of 45.3% and an Activity [23] of 3.8%. It also gave an Activity [24] of 4.2%, an Activity [25] of 6.3% and an Activity [26] of 2.4%. For the same compound, the Activity [27] was “Active”, the Activity [28] was 5.6% and the Activity (HeLa [29]) was “Active”. For the same compound, the “fold change (FC)” value (MCF7 [30]) was 2 - 3, the pIC50 [31] was 7.22 and the Activity [32] was 23.3%.
